The list is not random: actives were taken first. Their share in the collection is about 1.7%.
Cneo AK release: causes C. neoformans cell lysis. lysis activity, % at 15 µM. 360,000 compounds, 0.2% hits. adenylate kinase release luminescence, 4 h; normalised: neutral wells 0, clomiphene wells 100;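 active means mean lysis activity across replicates of at least 80%, whatever share of replicates individually reach that level; inactive means mean lysis activity below 80%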
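Test system: log-phase Cryptococcus neoformans yeast cells. Input: 5 × 10^6 yeast cells/mL. Medium: fresh YPD growth medium. Doses: single dose. Incubation: static 4 h at 37 °C with compound, 1 h detection. Measured by: luminescent adenylate kinase detection reagent. Read-out: signal increase indicating cell lysis. Benchmarks: Clomiphene.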
CFTR F508del cor: CFTR F508del correction in bronchial cells; AID 720511; activity (quench increase), % at 7.58 µM; CFBE cells, YFP halide quenching; stimulated with forskolin plus potentiator P3; % fluorescence drop versus neutral controls; 350,000 compounds, 0.36% hits;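 active means mean added fluorescence quench of at least 8% versus neutral control, with both replicates also reaching 8%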;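 further: cells transiently co-express mutant CFTR-F508del with the halide-sensitive YFP; corrector assay measuring rescue of mutant channel to the surface after 24 h compound exposure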
Ecoli rRNA inh: selective bacterial rRNA inhibition in E. coli; 350,000 compounds, 1.6% hits; E. coli WT GFP vs humanized-ribosome RFP mutants, fluorescence, 24 h; hits give low values; DMSO median 0, no signal -100; GFP signal change (wild-type ribosome), % (test concentration not listed); AID 720706;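 active means significant combined selectivity score with lowered wild-type GFP, culture density cut under 30%, mutant RFP and density less affected; inactive means any of these conditions unmet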
CaV13 FRET inh: Primary screen for inhibitors of IQ motif and Ca2+-dependent inactivation inhibitor domain binding in CACNA1D, Förster resonance energy transfer in living cells, … | HEK cells, CFP/YFP FRET ICDI-IQ, plate reader, 10 min; percent FRET-ratio fall versus neutral wells | inhibition, % at 12.3 µM | 340,000 compounds, 0.098% hits | AID 743397;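 active means mean replicate inhibition of at least 30% and at least 1% of replicates passing that level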;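 further: 0% = median of the neutral control wells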
* marks the source's active call; other numbers are inactive results; · = not tested or not shown.

SMILES	Cneo AK release	CFTR F508del cor	Ecoli rRNA inh	CaV13 FRET inh
CCN(c1ccccc1)S(=O)(=O)c1ccc(Cl)c(C(=O)OCC(=O)c2[nH]c(C)c(C(C)=O)c2C)c1	-2.0	-0.1	-13.9	-1.9
CC(OC(=O)c1cccs1)C(=O)NC1CCCCC1C (stereo not drawn)	3.6	28.6*	3.3	-6.1
O=C1/C(=C/c2ccncc2)Cc2ccccc21	-6.3	-2.4	2.9	-9.5
C[C@H](CO)N1C[C@H](C)[C@H](CN(C)CC2CCCC2)Oc2ncc(C#Cc3ccccn3)cc2C1=O	·	2.2	3.4	·
Cc1ccc2c(c1)-c1c(cnn1CC(=O)O)CO2	2.1	·	·	-1.5
COc1ccc(/C=N/NC(=S)Nc2ccccc2[N+](=O)[O-])cc1O	-11.3	8.8*	-25.1	-2.4
COC(=O)C1=C(C)N(Cc2ccccc2)C(=S)NC1c1cccc(OC)c1 (stereo not drawn)	·	0.4	-29.4*	-2.8
O=C(NCCc1ccccc1)c1ccc([N+](=O)[O-])cc1	5.5	·	·	-4.6
Cc1cccc(-c2ccc([C@@H]3[C@H]4CN(C(=O)c5ccc6c(c5)OCO6)CCCCN4[C@H]3CO)cc2)c1	86.1*	-3.8	6.4	·
COc1cccc(/C=N/Nc2nc3ccccc3[nH]2)c1O	-3.2	-3.4	-28.6	-6.9
COc1cccc(NC(=O)N[C@H]2CC[C@H](CC(=O)NCc3ccncn3)O[C@@H]2CO)c1	-6.4	-1.1	5.4	·
COc1cccc(C#Cc2ccc([C@@H]3[C@H](CO)N4C(=O)CN(C(=O)C5CC5)C[C@@H]34)cc2)c1	·	-1.8	1.5	·
CCc1ccc([C@@H]2CC=C(C(=O)O)[C@H](c3ccc(C)cc3)N2S(=O)(=O)c2ccc(C)cc2)cc1	-1.2	0.9	-24.4*	-4.6
Cc1ccc(C)c(-c2cc(C(=O)N/N=C/c3cccnc3)c3ccccc3n2)c1	-1.4	4.7	-20.4*	-2.0
O=C(Cc1csc(-c2ccccc2)n1)NCc1ccc(F)cc1	0.2	-0.9	·	-3.0
CC1([N+](=O)[O-])COC(c2cccc3ccccc23)OC1 (stereo not drawn)	1.9	0.0	-21.9*	-5.0
CCCNC(=O)Nc1ccc2c(c1)OC[C@H](C)N(C(=O)c1ccccc1F)C[C@@H](C)[C@@H](OC)CN(C)C2=O	-0.5	-1.3	-0.8	·
CCC(CC)=NNc1cccc([N+](=O)[O-])c1	·	·	·	-5.5
O=C(Nc1cccc(Cl)c1)N1C[C@H]2[C@@H](c3ccccc31)[C@H](CO)N2C(=O)c1ccncc1	-3.0	-0.4	-17.5	·
COc1ccc(O)c(/C=N/NC(=O)c2ccc(N3CCCC3=O)cc2)c1	-0.1	8.0*	-11.6	-4.7
CC(=O)Nc1ccc(-c2csc(Nc3cc(C)ccn3)n2)cc1	-1.0	-4.4	-47.8*	-4.4
C=CCc1cc(OC)ccc1OCCN(C)Cc1ccccc1	·	-1.8	-29.8*	·
CC=Cc1ccc2n(c1=O)C[C@@H]1[C@@H](CO)[C@H](C(=O)NC3CCC3)N(CCC)[C@H]21 (mixture of isomers)	·	1.3	-1.6	·
C/C(=N\NC(=O)CCCC(=O)O)c1c(-c2ccccc2)c2cc(Cl)ccc2[nH]c1=O	·	0.9	7.0	-2.8
CC(C)c1nc2oc3c(NCC4CCCO4)ncnc3c2c2c1COC(C)(C)C2 (stereo not drawn)	-0.5	·	·	-4.2
SMILES	Cneo AK release	CFTR F508del cor	Ecoli rRNA inh	CaV13 FRET inh
FC(F)Oc1ccc(NC(=S)Nc2ccc3cn[nH]c3c2)cc1	0.7	2.3	-25.2*	-4.6
CC(C)c1ccc2c(c1)C(N1CCN(C)CC1)Cc1cccnc1S2 (stereo not drawn)	·	1.1	-22.3*	4.1
COCC#Cc1cnc2c(c1)C(=O)N([C@@H](C)CO)C[C@@H](C)[C@@H](CN(C)C(=O)Nc1cc(F)ccc1F)O2	·	-0.2	9.8	·
S=C(NCc1ccco1)NCC1CCCO1 (stereo not drawn)	0.1	10.6*	22.5	-7.3
CN1c2ccc(-c3cccc(F)c3)cc2[C@@H]2[C@@H](CCN2C(=O)Cc2ccccc2)[C@@H]1CO	-5.4	2.3	-21.8	·
CC(=O)Nc1cccc(C(=O)OCC(=O)c2ccccc2Cl)c1	·	-0.1	-24.2*	-7.3
C[C@H]1CN([C@@H](C)CO)C(=O)c2cc(C3=CCCCC3)cnc2O[C@H]1CN(C)Cc1ccc(C(=O)O)cc1	-0.4	0.5	1.5	·
CCCN1C[C@H](C)[C@H](OC)CN(C)C(=O)c2ccc(NC(=O)c3cccc(F)c3)cc2OC[C@@H]1C	-0.1	-1.0	1.6	·
CC(=O)Nc1cccc(-c2csc(Nc3cc(C)ccn3)n2)c1	-6.0	·	·	-5.3
O=C(NC1CC1)c1sc2ccccc2c1Cl	-0.5	0.3	1.1	-3.3
CN(Cc1cccs1)C(=O)c1cccc(S(=O)(=O)N2CCCCCC2)c1	-2.1	31.2*	-6.5	-5.6
CN(C)c1ccc(P(=O)(OCc2ccccc2)C(O)c2ccc(Cl)cc2)cc1 (stereo not drawn)	-1.2	0.3	8.0	-12.8
NNc1nc(-c2ccccc2)cc(-c2ccc(Br)cc2)n1	-0.9	2.2	-25.3*	-2.2
Cc1ccc(S(=O)(=O)N(C)C[C@H]2Oc3ccc(NC(=O)C4CCCCC4)cc3C(=O)N([C@@H](C)CO)C[C@H]2C)cc1	-2.4	3.0	-4.3	·
COc1ccc(N2CCN(C(=O)C3Cc4ccccc4CN3C(=O)c3ccco3)CC2)cc1 (stereo not drawn)	1.1	-2.9	·	-4.7
C[C@H](NC(=O)C[C@@H]1CC[C@@H](NC(=O)c2cccnc2)[C@H](CO)O1)c1ccccc1	-12.0	2.3	1.0	·
COc1cc(-c2noc(C)c2C(=O)NCc2ccc3c(c2)OCO3)cc(OC)c1OC	0.9	-2.3	16.5	-9.8
COc1cccc(/C=N/Nc2nc3ccccc3[nH]2)c1OC	·	0.1	-24.6*	-19.6
CC(NC(=O)C(c1ccccc1)c1ccccc1)c1ccc(S(N)(=O)=O)cc1 (stereo not drawn)	1.8	3.1	-0.9	-4.7
CC(C)c1ccc(/C=C/C(=O)N2CCCCCC2)cc1	·	1.1	-25.9*	-17.9
CCOC(=O)N1CCC(NC(=O)c2ccc3c(c2)N=C(CC)c2cc(C)ccc2S3)CC1	0.0	0.5	-18.1	-5.9
C[C@H](CO)N1C[C@H](C)[C@@H](CN(C)C(=O)C2CC2)Oc2ncc(C#Cc3ccccc3)cc2C1=O	-2.7	-2.9	-2.6	·
C[C@H]1CN([C@@H](C)CO)C(=O)c2cc(NS(C)(=O)=O)ccc2O[C@@H]1CN(C)C(=O)Nc1cccc2ccccc12	-1.6	-1.0	4.3	·
CCn1c(NCCO)nc2c(c1=O)C(C)(CC)Cc1ccccc1-2 (stereo not drawn)	·	1.8	-28.2*	-11.8
O=C1OC(OC2CCCCC2)(c2ccccc2)c2ccccc21 (stereo not drawn)	2.0	-2.1	-21.9*	-7.6
Cc1nnn(-c2nonc2N)c1C(=O)NNC(=O)c1ccc(Cl)c(Cl)c1	·	-1.7	-26.1*	4.4
